Results reported in publication PMC6911266 (Nature, 2019).
Positions count from the first letter of the chain named. Like-named read-outs stand apart in the source and are kept apart here.

Legend:
[1] = Uptake in control liposomes; assay type: biochemical; settings: 100 nM [3H]-drug, liposomes without PfCRT
Procedure, shortened: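 Control liposomes lack PfCRT and are loaded with 100 mM KPi, pH 7.5, and 2 mM β-mercaptoethanol. They are diluted into 100 mM Tris/Mes, pH 5.5, with 100 nM [3H]-CQ (5.45 Ci/mmol) or [3H]-PPQ (15 Ci/mmol) for 1 min. Non-specific filter binding, measured as mock uptake without liposomes, is subtracted. Data come from 2 independent experiments, each with 4 technical replicates.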

PfCRT WT (3D7) = molecular target: T1, PfCRT WT (3D7) (Plasmodium falciparum, UniProt Q9N623); experiment: Transport; assay type: biochemical; settings: for 1-min uptake, transport in proteoliposomes: 100 nM [3H]-drug, inwardly-directed pH gradient; for transport activity (in words): proteoliposomes
T1 sequence (Q9N623 1-424): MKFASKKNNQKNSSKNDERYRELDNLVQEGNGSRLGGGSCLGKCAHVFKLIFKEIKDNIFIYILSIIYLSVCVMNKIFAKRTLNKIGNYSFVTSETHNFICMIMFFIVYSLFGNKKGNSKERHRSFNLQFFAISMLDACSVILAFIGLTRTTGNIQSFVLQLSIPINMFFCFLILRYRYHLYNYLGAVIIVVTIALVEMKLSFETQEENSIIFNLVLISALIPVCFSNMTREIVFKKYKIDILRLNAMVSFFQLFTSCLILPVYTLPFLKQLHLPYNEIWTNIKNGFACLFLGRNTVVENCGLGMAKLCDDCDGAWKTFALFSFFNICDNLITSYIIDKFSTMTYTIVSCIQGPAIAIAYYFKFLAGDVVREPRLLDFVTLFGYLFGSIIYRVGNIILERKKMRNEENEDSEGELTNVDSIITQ
Procedure, shortened: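 PfCRT proteoliposomes (40 ng protein per assay) are loaded with 100 mM KPi, pH 7.5, and 2 mM β-mercaptoethanol. They are diluted into 100 mM Tris/Mes, pH 5.5, giving an inward pH gradient, with 100 nM [3H]-CQ (5.45 Ci/mmol) or [3H]-PPQ (15 Ci/mmol) for 1 min. Filter mock uptake without liposomes and control-liposome uptake are subtracted. Data come from 2 independent experiments, each with 4 technical replicates.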

PfCRT 7G8 [2] = molecular target: T2, PfCRT 7G8 (Plasmodium falciparum, UniProt W7FI62); assay type: biochemical; settings: for transport activity (in words): proteoliposomes
T2 sequence (W7FI62 1-424): T1 sequence (Q9N623 1-424) with C72S, K76T, A220S, N326D, I356L

PfCRT 7G8 [3] = molecular target: T2, PfCRT 7G8; experiment: Equilibrium dialysis binding, PfCRT variant in nanodiscs; settings: for Bmax, binding at pH 5.5 / Bmax, binding at pH 7.5: equilibrium dialysis
[4] = test system: P. falciparum 7G8^7G8+F145I parasite line; experiment: Parasite drug susceptibility assay; assay type: cell-based, Plasmodium falciparum; settings: for IC50: Plasmodium falciparum, 7G8, 72 h
Procedure, shortened: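 Asynchronous asexual blood-stage parasites were seeded at 0.3% parasitemia and 1% hematocrit into 2-fold, 10-point test compound dilutions. Incubation was 72 h at 37°C under 5% O2/5% CO2/90% N2. Final parasitemia was read by flow cytometry. IC50 came from nonlinear regression, 4 independent assays in duplicate, with two-tailed Mann-Whitney U tests.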

PfCRT 7G8+C350R = molecular target: T3, PfCRT 7G8+C350R (Plasmodium falciparum, UniProt W7FI62, C350R); experiment: Transport; assay type: biochemical; settings: for 1-min uptake, transport in proteoliposomes: 100 nM [3H]-drug, inwardly-directed pH gradient; for Vmax, transport in proteoliposomes: initial rates over 3 s, Michaelis-Menten fit; for transport activity (in words): proteoliposomes
T3 sequence (W7FI62 1-424 C350R): T1 sequence (Q9N623 1-424) with C72S, K76T, A220S, N326D, C350R, I356L

[5] = test system: P. falciparum 7G8^7G8+F145I parasite line; experiment: [3H]-drug accumulation assay in cultured parasites; assay type: cell-based, Plasmodium falciparum; settings: 60 min, trophozoites
Procedure, shortened: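 Sorbitol-synchronized early trophozoites (24–26 h) were magnet-purified and resuspended in bicarbonate-free RPMI 1640 (25 mM HEPES, 10 mM glucose, 0.2 mM hypoxanthine, pH 7.4), counted by hemocytometer. They were mixed with an equal volume of radiolabelled drug (10 nM [3H]-CQ before mixing) for 1 h at 37°C, spun through dibutyl phthalate, then scintillation counted. CAR was internal/external drug, corrected for uninfected erythrocytes, per 10^6 cells at 75 fl; 4–6 assays in duplicate.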

[6] = binding at pH 5.5, equilibrium dialysis, pH 5.5
[7] = binding at pH 7.5, equilibrium dialysis, pH 7.5

For `Clc1ccc2c(N3CCN(CCCN4CCN(c5ccnc6cc(Cl)ccc56)CC4)CC3)ccnc2c1` [PPQ, piperaquine], the “1-min uptake in control liposomes” value [1] was 0.09 ± 0.01 nmol/mg, the “1-min uptake, transport in proteoliposomes” value (from here on “1-min uptake, transport”) (PfCRT WT (3D7)) was 0.51 ± 0.04 nmol/mg and the “transport activity (in words)” value (PfCRT WT (3D7)) was “Minimal”. For the same compound, the “transport activity (in words)” value (PfCRT 7G8 [2]) was “Minimal”, the “transport activity (in words)” value (PfCRT 7G8 [2]; listed as [^3H]-PPQ) was “no detectable” and the Kd (PfCRT 7G8 [3]; [6]) was 90 ± 20 nM. For the same compound, the Kd (PfCRT 7G8 [3]; [7]) was 220 ± 40 nM, the “Bmax, binding at pH 5.5” value (PfCRT 7G8 [3]; pH 5.5) was 0.40 ± 0.01 mol CQ/mol PfCRT and the “Bmax, binding at pH 7.5” value (PfCRT 7G8 [3]; pH 7.5) was 0.40 ± 0.02 mol CQ/mol PfCRT. For the same compound, the “fold increase in IC90 compared to the isogenic 7G8 control line” value ([4]; 72 h growth inhibition) was 188 fold, the IC50 [4] was 28.7 ± 1 nM and the “1-min uptake, transport” value (PfCRT 7G8+C350R) was 0.82 ± 0.07 nmol/mg. For the same compound, the “Vmax, transport in proteoliposomes” value (PfCRT 7G8+C350R) was 153.00 ± 3.10 nmol/mg/min, the “transport activity (in words)” value (PfCRT 7G8+C350R) was “substantially increased” and the “[3H]-PPQ CAR (cellular accumulation ratio)” value ([5]; 20 nM [3H]-PPQ) was 1125.6 ± 59.6.

In the case of `CCN(CC)CCCC(C)Nc1ccnc2cc(Cl)ccc12` (centres unmarked) [CQ, chloroquine], the “1-min uptake in control liposomes” value [1] is reported as 0.12 ± 0.02 nmol/mg, the “1-min uptake, transport” value (PfCRT WT (3D7)) is reported as 0.58 ± 0.08 nmol/mg and the “transport activity (in words)” value (PfCRT WT (3D7)) is reported as “minimal uptake”. The “1-min uptake, transport” value (PfCRT 7G8 [2]; 100 nM [3H]-drug, 1 min, inwardly-directed pH gradient) was 3.14 ± 0.50 nmol/mg, the “catalytic turnover number (kcat)” value (PfCRT 7G8 [2]; from Vmax, assuming full activity of reconstituted PfCRT 7G8) was ~ 0.2 s^−1 and the “Vmax, transport in proteoliposomes” value (PfCRT 7G8 [2]; initial rates over 3 s, Michaelis-Menten fit) was 92.2 ± 4.9 nmol/mg/min. For the same compound, the “time course of uptake (in words)” value (PfCRT 7G8 [2]; pH gradient 5.5–7.5 and membrane potential (valinomycin)) was “maximal within one minute”, the “transport activity (in words)” value (PfCRT 7G8 [2]) was “robust transport activity” and the Kd (PfCRT 7G8 [3]; [6]) was 210 ± 60 nM. The Kd (PfCRT 7G8 [3]; [7]) was 280 ± 60 nM, the “Bmax, binding at pH 5.5” value (PfCRT 7G8 [3]; pH 5.5) was 0.40 ± 0.03 mol CQ/mol PfCRT and the “Bmax, binding at pH 7.5” value (PfCRT 7G8 [3]; pH 7.5) was 0.38 ± 0.02 mol CQ/mol PfCRT. For the same compound, the IC50 [4] was 7.3 ± 0.4 nM, the “1-min uptake, transport” value (PfCRT 7G8+C350R) was 0.80 ± 0.21 nmol/mg and the “Vmax, transport in proteoliposomes” value (PfCRT 7G8+C350R) was 17.97 ± 0.87 nmol/mg/min. For the same compound, the “transport activity (in words)” value (PfCRT 7G8+C350R) was “reduced uptake” and the “[3H]-CQ CAR (cellular accumulation ratio)” value ([5]; 5 nM [3H]-CQ) was 388.4 ± 38.9.
